From ChEMBL document CHEMBL4513216, “Probing the Open Global Health Chemical Diversity Library for Multistage-Active Starting Points for Next-Generation Antimalarials” (ACS Infect Dis, 2020)

Experiment: Toxicity liver stage against HepG2, at 10uM
Assay type: cell-based
Design: test concentration 10 uM, cell line HepG2-A16-CD81EGFP
Settings: human, HepG2-A16-CD81EGFP cells; read-out: INHIBITION
Summary of the method: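 Uninfected HepG2-A16-CD81EGFP cells, 3 × 10^3 per well, 1536-well, plated on prespotted compound at 10 μM final, parasite-free screening media added to match infected plates; puromycin 10 μM positive, DMSO 0.5% negative; run in parallel with 48 h PbLuc assay at 37 °C, 5% CO2; viability by CellTiter-Glo luminescence, normalized to controls.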

| SMILES | cytotoxicity at 10 µM [%] |
| --- | --- |
| Cn1c2ccccc2c2ncn(CCN3CCOCC3)c(=O)c21 | 15.7 |
| Cc1c(CNCc2nn(-c3ccccc3)c3c2CCC3)cc(C#N)n1C | 13.3 |
| CCOC(=O)CNC(=O)NCc1cc(C)n(-c2ccccc2OC)c1C | 13.3 |
| CN(CCC(O)c1ccccc1)Cc1nc(-c2ccccc2)no1 (centres undefined) | 7.86 |
| CC(=O)NC1CCCc2c1[nH]c1ccc(F)cc21 (centres undefined) | -4.41 |
| CCN1C[C@H]2CCN(C(=O)c3cc[nH]n3)CC[C@H]2S1(=O)=O | 12.2 |
| O=C(O)C1CCCN(C(=O)CCn2ccc3c(Cl)cccc32)C1 (centres undefined) | 11 |
| CC(C)n1[nH]c(=O)c2c1NC(=O)CSC2C1CCCCC1 (centres undefined) | -4.56 |
| CC(=O)Nc1nc(-c2ccc(F)cc2)c[nH]1 | 2.41 |
| O=C(NCCN1CCOCC1)c1ccc(-n2ccc3ccccc32)s1 | -1.27 |
| CCOC(=O)C1CCN(c2cc(C(=O)N3CCOCC3)nc(C)n2)CC1 | -1.07 |
| Cc1nnc(Nc2cccc(C3CCCN(Cc4ncc[nH]4)C3)n2)s1 (centres undefined) | -5.5 |
| COCCN1C(=O)CO[C@H]2CN(Cc3ccccc3Cl)C[C@@H]21 | -6.55 |
| O=C(NCc1ccc(CN2CCCC2)cc1)NC1(CO)CCCC1 | -63.4 |
| O=C(NC1CCN(C2CC2)CC1)c1cc(Cl)ccc1-n1cnnn1 | 3.43 |
| Cc1noc(C)c1CN(C)Cc1csc(-c2ncccn2)n1 | 16.5 |
| Cc1nccn1-c1ccc(C(C)NCCC(C)C)cc1 (centres undefined) | 15.9 |
| Cc1c(NC(C)C(C)C)cccc1C(=O)NCc1ccnn1C (centres undefined) | 57.6 |
| Fc1ccc(CNCc2nnc3n2CC(C(F)(F)F)CC3)cc1 (centres undefined) | 6.71 |
| CNS(=O)(=O)c1cccc(C(C)NCc2ccc(C)c(C)c2)c1 (centres undefined) | 3.92 |
| CN(Cc1ccco1)Cc1ccccc1CNC(=O)c1cnccn1 | 17.1 |
| CN(C)CCN(Cc1ccc(C(F)(F)F)cc1)C(=O)c1cc[nH]n1 | 3.95 |
| NS(=O)(=O)N1CCc2ccc(NC(=O)CC(F)(F)F)cc21 | 6.15 |
| Cc1cc(=O)n2ncnc2n1CC(O)c1ccccc1 (centres undefined) | -7.82 |
| CN1CCN(S(=O)(=O)c2cccc(C#N)c2)c2ccc(F)cc21 | 2.98 |
| OCc1cc2ccccc2nc1NC1CC=CC1 | -56 |
| O=C1CCc2cc(S(=O)(=O)NC(=O)c3ccc4c(c3)COC4)ccc2N1 | 4.82 |

| SMILES | cytotoxicity at 10 µM [%] |
| --- | --- |
| Clc1cc(Cl)cc(OCCN2CCC(n3cncn3)CC2)c1 | 10.8 |
| CCC1CN(C)c2ccccc2CN1C(=O)Nc1ccccc1OC (centres undefined) | -1.87 |
| N#Cc1c(Cl)nsc1NCCCN1C(=O)COc2ccccc21 | 22.2 |
| C=C(C)COCCNC(=O)Nc1cccc(Cn2nc(C)nc2C)c1 | 7.64 |
| Cc1nn(C)c(Oc2cccc(F)c2)c1NC(=O)C1CCOCC1 | -3.91 |
| CCN(CC)c1ccc(CNS(=O)(=O)C2CCOCC2)cc1F | -13.4 |
| O=C(Nc1ccc(N2CCCC2)nc1)N1CCc2ccccc2C1 | -10.2 |
| COC1COC2(CCN(C(=O)c3ccccc3F)CC2)C1 (centres undefined) | -92.4 |
| Cc1occc1C(=O)N1C[C@@H]2CCCO[C@@H]2[C@H](NC(=O)CC2CC2)C1 | -102 |
| Cc1cccc(-c2nnn3c2COC(CNC(=O)N2CCCC2)C3)c1 (centres undefined) | -94.5 |
| Cc1nc(C(=O)N2CC[C@@]3(C[C@@H](NS(C)(=O)=O)CCO3)C2)cs1 | -66 |
| CO[C@@H]1CCN(Cc2cccs2)[C@H]1Cc1ccncc1 | -73.4 |
| CCC(CC)CN1CCC2(CCCN(c3ncccn3)C2)C1 (centres undefined) | -83.5 |
| O=C(c1ccsc1)N1CCc2ncc(Cn3cncn3)n2CC1 | -78 |
| NC(=O)c1ccc(-n2ccnc2-c2cccc(O)c2)cc1N1CCCC1 | 15.8 |
| CCc1nc(C)c(C(=O)N2C[C@@H](C(=O)O)[C@H](C3CC3)C2)s1 | 3.41 |
| CCN(Cc1ccncc1)C1CCCN(Cc2ccc(F)cc2Cl)C1 (centres undefined) | 7.94 |
| Cn1ccnc1C1CCN(S(=O)(=O)c2ccc3[nH]c(=O)[nH]c3c2)CC1 | 4.82 |
| CCc1nc(CNc2nc3c(s2)c(C)nn3C)cs1 | -72 |
| O=C(c1cc(=O)n(-c2ccccc2)[nH]1)N1CCOC(C(F)(F)F)C1 (centres undefined) | 3.32 |
| C/C=C(\C)CN1C[C@H](NC(=O)CCOC)[C@@H](c2ccc(C)o2)C1 | 7.06 |
| Cc1c(C(C)NCC2CCCC2)cnn1-c1ccc(F)cc1F (centres undefined) | 9 |
| CN(C)c1ccc(C(=O)NCCCc2ccccn2)cn1 | -54 |
| Cc1csc2c(N3CCNC(C(=O)Nc4ccc(F)cc4)C3)ncnc12 (centres undefined) | 12.7 |
| COc1cccc2c1OCC(NCc1cnn(-c3ccccc3)c1)C2 (centres undefined) | -0.517 |
| COc1coc(CN2CCCC(CCc3ccc(F)c(F)c3)C2)cc1=O (centres undefined) | 1.95 |
| CC(C)n1cc(C(=O)N2CCN(c3cccc(C(F)(F)F)c3)CC2)cn1 | 5.37 |

| SMILES | cytotoxicity at 10 µM [%] |
| --- | --- |
| CN(C)Cc1ccc(C(=O)N2CCCC(COc3ccc(F)cc3)C2)o1 (centres undefined) | -12.9 |
| Cn1ccnc1-c1cnn(CC(=O)Nc2ccnn2C)c1 | -10.1 |
| CN1CCCCCC1C(=O)N1CCN(c2ccccc2C#N)CC1 (centres undefined) | -7.17 |
| CCn1nc(C)c(CN2CCCC(c3ccc(C(=O)O)cc3)C2)c1C (centres undefined) | -8.56 |
| Cc1nccc(N[C@H]2CN(C(=O)CN3CCCC3=O)C[C@@H]2C(C)C)n1 | -2.14 |
| Cc1cccc(C(=O)Nc2ccc(OC3CCN(C)CC3)cc2)c1 | -26.1 |
| CC(=O)N1CCCN(C(=O)c2ccc(=O)n(C)c2)c2ccccc21 | -10.4 |
| CN1CCOC(CN(C(=O)CCc2cnn(C)c2)c2nccs2)C1 (centres undefined) | -10.2 |
| Nc1cc2c(nn1)CCN(C(=O)CCC1CCCCC1)C2 | 6.5 |
| CCc1nc(CC(=O)N2CCCCC2Cn2cccn2)cs1 (centres undefined) | -17.6 |
| CC(NC(=O)NCCCN(C)S(C)(=O)=O)c1ccc(Cl)cc1 (centres undefined) | -2.24 |
| O=C(c1ccc(Cl)o1)N1CCCC(c2cc(C(F)(F)F)[nH]n2)C1 (centres undefined) | 2.14 |
| CNC(=O)C1CCN(C(=O)CCn2cccn2)CC1 | -3.76 |
| Cc1noc(C)c1C(=O)NCc1ccnc(OCC(F)(F)F)c1 | -0.421 |
| Cn1nc(COc2cncnc2)c2c1CCN(Cc1ccco1)C2 | 9.64 |
| CN(Cc1ccco1)C[C@H]1OC[C@@H]2CCN(Cc3ccsc3)C[C@@H]21 | -3.2 |
| CCOC1COC2(CCN(C(=O)c3cccc(C)n3)CC2)C1 (centres undefined) | 6.24 |
| COc1cccc([C@H]2CN(C(C)=O)[C@@H]3CCN(Cc4ccsc4)C[C@H]23)c1 | -9.19 |
| COc1ccc(CNc2c(C)nn(C(C)C)c2C)cc1OC | -38.5 |
| CC1CCN(C(=O)[C@@H]2CC[C@@H]3[C@@H](CCN3c3ncc(F)cn3)O2)CC1 | -0.359 |
| Cc1cccc(CO[C@@H]2CO[C@@]3(CCN(S(=O)(=O)N(C)C)C3)C2)n1 | 4.14 |
| c1cc(CN2CCO[C@H]3[C@H](OCC4CCCC4)CC[C@@H]32)ccn1 | 13.9 |
| CN(C)C1CCN(C(=O)c2cc(-c3ccn(C)n3)n3ccccc23)CC1 | -117 |
| CCc1ncc(CN2C[C@@H]3CC[C@H]2CN(C(=O)C2CCC2)C3)cn1 | 4.96 |
| O=S(=O)(c1cccc(F)c1)N1C[C@H]2CC[C@@H](C1)N(Cc1ccccc1)C2 | -3.03 |
